# From PubChem
# Jurkat viability: cytotoxicity toward Jurkat cells; 56,000 tested, 1.2% active; Jurkat E6.1 viability, ATP luminescence, 48 h; inhibition, % at 4 µM;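 active means inhibition above the mean inhibition of all tested compounds plus 3 SD, cut at about 28% in these data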
# HUVEC prolif 384: human endothelial cell proliferation inhibition; viability, % at 10 µM (by protocol); AID 648; 86,000 tested, 1.1% active; HUVEC proliferation, CellTiter-Glo luminescence, 72 h; active compounds read low;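 active means viability at or below 30%; inactive means viability above 30%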
# tolC growth inh: growth inhibitors of E. coli BW25113 tolC mutant. OD615. growth inhibition, % at 10 µM (by protocol). 65,000 tested, 2.2% active;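 active means growth inhibition at or above a cutoff equal to the mean over every tested compound plus 3 SD, cut at about 60% in these data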;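 further: growth measured after 20 h incubation at 37 °C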
#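 Test system: E. coli BW25113 ΔtolC::kan bacteria; incubation: 37 °C, 20 h exposure; medium: LB broth supplemented with 50 µg/mL kanamycin; read-out basis: percent growth inhibition; signal: A615 absorbance measurement; compound: 10 µM final, single dose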
# Ecoli WT expand: blocks growth of wild type E. coli BW25113 | OD600 absorbance | growth inhibition, % at 100 µM | 98,000 tested, 0.15% active | AID 710;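 active means growth inhibition above about 50% at one test dose, limit read from the data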;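 further: growth measured after 20 h incubation at 37 °C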
# H69AR inhibit: blocks growth of human H69AR lung tumor cells. AID 598. viability, % at 10 µM. H69AR lung tumor viability, ATP luminescence, 72 h; active compounds read low. 85,000 tested, 6% active;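 active means viability at or below 40%; inactive means viability above 40%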;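 further: multidrug resistant small cell line overexpressing MRP-1 efflux transporter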
# Lung fibro prol: blocks proliferation of human lung fibroblasts; 85,000 tested, 1.1% active; viability, % at 10 µM; AID 719; LL 47 human lung fibroblast viability, ATP luminescence; active compounds read low;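 active means viability at or below 50% in the single dose screen; inactive means viability above 50%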;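 further: compound exposure lasted 72 h before the ATP readout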
#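 material = human LL 47 lung fibroblast cells | dosing = compounds added from tenfold dosing solution, 0.1% DMSO final | timing = overnight cell rest, 72 h compound treatment at 37 °C | measured by = CellTiter-Glo luminescence measuring cellular ATP | evaluation = % viability versus median cells-only luminescence | control set = cell-only wells, no compound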
# Numbers stand for hits; – = inactive; · = not tested or not shown. Most compounds without a hit are left out; they make up all but 6.4% or so of the library.
SMILES,Jurkat viability,HUVEC prolif 384,tolC growth inh,Ecoli WT expand,H69AR inhibit,Lung fibro prol
COc1ccc(NS(=O)(=O)c2ccc3c(c2)Cc2ccccc2-3)cn1,–,–,100,–,–,–
Cc1[nH]c(C(=O)N2CCCCC2)c(C)c1C(=O)NC1CCCCC1,–,–,–,·,–,–
Cc1c(O)ccc2c3c(c(=O)oc12)CCCC3,–,–,–,–,–,–
CC(C)n1cc(/C=C2/NC(=O)N(c3cccc(Cl)c3)C2=O)c2ccccc21,·,–,·,·,18,–
CCOc1cccc(C(=O)Nc2ccc3oc(Cc4ccc(Cl)cc4)nc3c2)c1,·,–,·,–,24,–
Cc1ccc(CSC2=Nc3ccccc3C3=NC(CC(=O)NCc4ccco4)C(=O)N23)cc1 (stereo not drawn),–,–,–,–,29,–
COc1ccccc1C1SCCN1S(=O)(=O)c1cccc(C(F)(F)F)c1 (stereo not drawn),–,–,63,–,–,–
O=C(Nc1nnc(C2CC2)s1)c1cc(-c2ccccc2)nn1-c1ccccc1,·,–,67,–,–,–
COc1cccc2cc(-c3cn4ccc(C)cc4n3)c(=O)oc12,·,–,·,·,–,–
O=C(/C=C/c1c(Cl)cccc1Cl)n1cccn1,·,–,·,·,26.3,–
COc1cc(CNc2ccccc2Oc2cc(=O)n(C)c(=O)n2C)cc(OC)c1OC,·,–,·,–,–,–
O=C(NCCO)c1c(O)c2cccc3c2n(c1=O)CC3,–,–,–,–,·,–
CCC(C)n1c(-c2cccs2)nc2nc3ccccc3nc21 (stereo not drawn),–,–,–,–,–,–
COc1cc(C(=O)NCCOc2cc(C)cc(C)c2)c(Br)c(OC)c1OC,·,·,·,–,·,·
O=C(O)CCn1[nH]c(=O)ccc1=O,–,–,–,–,–,–
CCN(CC)S(=O)(=O)c1ccc(N(C)Cc2cccnc2)nc1,·,–,·,–,–,–
COc1nnc(-c2ccc(N3CCCCC3)c(NC(C)=O)c2)c2ccccc12,·,–,·,–,–,–
CCCOc1ccc(-c2nnc(-c3ccco3)o2)cc1,–,–,–,–,–,–
COc1ccc(-c2ccc(-c3noc(-c4ccccc4OC)n3)c(OC)n2)cc1,–,–,–,–,34,–
CN1CCN(c2ccccc2NC(=O)c2ccc(-c3ccccc3)cc2)CC1,–,–,–,–,33,–
CCCc1[nH][nH]c(=O)c1C(c1cccc(Cl)c1)C(C#N)C#N (stereo not drawn),·,–,–,–,17,–
O=C1CC(c2ccccc2)n2nc(NC(=O)c3ccccn3)nc2N1 (stereo not drawn),–,–,–,–,29,–
O=C(NCc1ccc2c(c1)OCO2)c1ccc(COc2cccc(Cl)c2)o1,–,–,79.4,–,–,–
C#CCOC(=O)C(NC(=O)c1ccccc1)=C1CCCCC1,·,–,·,–,–,–
COc1cccc2c1OC1(C)CC2/C(=C(\C)O)C(=O)N1 (stereo not drawn),–,·,–,–,·,·
SMILES,Jurkat viability,HUVEC prolif 384,tolC growth inh,Ecoli WT expand,H69AR inhibit,Lung fibro prol
Cc1ccsc1/C=C/C1=Cc2c(sc(NC(=O)CSc3n[nH]c(N)n3)c2C#N)C(C)(C)C1,·,15,·,–,1.7,–
COc1cc2c(cc1NC(=O)CSc1nnnn1-c1ccccc1)oc1ccccc12,–,–,–,–,18.9,–
Cc1cccc(OCCN2CSC(=S)N(C)C2)c1,·,21,–,–,1.5,–
Cc1ccc(-n2nc3c(c2NC(=O)c2c(-c4ccccc4Cl)noc2C)CS(=O)(=O)C3)c(C)c1,·,–,–,–,–,–
CC(C)n1cc(/C=C2\NC(=O)N(c3cccc(Cl)c3)C2=O)c2ccccc21,·,–,·,–,15,–
Cc1cc(NC(=O)CN2CCN(c3ccc(O)cc3)CC2)no1,·,–,·,–,–,–
O=C1Nc2ccccc2/C1=C/C(=O)c1cccs1,·,–,·,–,0.7,33.9
CC(C)(C)n1ncc2c(=O)n(CC(=O)NCc3ccccc3)cnc21,–,–,–,–,24,–
COc1ccc(/C=C/C(=O)NCC(=O)N/N=C/c2cc(Br)ccc2OC)cc1,·,–,·,–,–,–
C=CCNC(=O)c1onc(CSc2ccc(F)cc2)c1C(=O)NCCOC,·,·,·,–,·,·
COc1ccc(C2CC(C(F)(F)F)n3ncc(C(=O)Nc4cccc(O)c4)c3N2)cc1OC (stereo not drawn),·,·,–,–,·,·
CCOC(=O)N1CCc2c(sc(NC(=O)c3ccc(S(=O)(=O)N4CCCC4)cc3)c2C#N)C1,–,–,–,–,13.3,38.2
C/C(=N\Nc1nc2c(s1)CCCC2)c1ccccc1,·,·,·,–,·,·
CCCCCN=Cc1c(C)[nH]n(-c2nc3ccccc3s2)c1=O,55.9,12.9,–,–,6.4,29.3
CCn1cc(C(=O)O)c(=O)c2cc(Br)ccc21,·,–,·,–,–,–
Cc1cc(C)c2oc(-c3cccc(NC(=O)c4ccc(F)cc4)c3)nc2c1,·,–,·,–,17,–
CCN(CC)C(=O)Sc1cccc2cccnc12,–,–,–,–,–,–
CCC(CC)C(=O)Nc1cc(C)c2c(=O)oc3ccccc3c2n1,–,–,–,–,–,–
CSc1nc(C)cc(OCC#N)n1,–,–,–,–,–,–
CC1=C(C)CS(=O)N(c2ccc(S(N)(=O)=O)cc2)C1 (stereo not drawn),·,–,–,–,12,–
CCCCOc1ccc(C(=O)Nc2ccc(N3CCN(C)CC3)cc2)cc1,–,–,–,–,23,28
CC(=O)Oc1ccc2c(C)cc(=O)[nH]c2c1,·,–,–,–,–,–
CCOc1cc2[nH]c(=S)n(CCOC)c(=O)c2cc1OCC,·,–,–,–,–,–
